The target of one assay is Autotaxin (Homo sapiens) (UniProt Q13822). Kind of assay: Inhibition of human NPP2 expressed in COS7 cells assessed as production of p-nitrophenol using pnp-TMP as the substrate at 100 uM after 15 mins […]. Conditions: COS-7. The class given is cell-based. Put shortly: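 Human NPP1, NPP2 (membrane lysate or conditioned medium for the secreted form) or NPP3 from transfected COS-7 cells, preincubated 3 min at 37 °C in 50 mM Tris pH 8.5 buffer with CaCl2, NaCl and KCl. Substrate and inhibitor both at 100 μM final. pnp-TMP: p-nitrophenol read at 405 nm at 15 min. ATP or Ap5A: stopped at 30 min with perchloric acid, then HPLC. Results as % residual activity versus control; three to six experiments in triplicate.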

Assay [1] has as its target T1, Ectonucleotide pyrophosphatase/phosphodiesterase family member 3 (Homo sapiens) (UniProt O14638).
T1 sequence (whole entry): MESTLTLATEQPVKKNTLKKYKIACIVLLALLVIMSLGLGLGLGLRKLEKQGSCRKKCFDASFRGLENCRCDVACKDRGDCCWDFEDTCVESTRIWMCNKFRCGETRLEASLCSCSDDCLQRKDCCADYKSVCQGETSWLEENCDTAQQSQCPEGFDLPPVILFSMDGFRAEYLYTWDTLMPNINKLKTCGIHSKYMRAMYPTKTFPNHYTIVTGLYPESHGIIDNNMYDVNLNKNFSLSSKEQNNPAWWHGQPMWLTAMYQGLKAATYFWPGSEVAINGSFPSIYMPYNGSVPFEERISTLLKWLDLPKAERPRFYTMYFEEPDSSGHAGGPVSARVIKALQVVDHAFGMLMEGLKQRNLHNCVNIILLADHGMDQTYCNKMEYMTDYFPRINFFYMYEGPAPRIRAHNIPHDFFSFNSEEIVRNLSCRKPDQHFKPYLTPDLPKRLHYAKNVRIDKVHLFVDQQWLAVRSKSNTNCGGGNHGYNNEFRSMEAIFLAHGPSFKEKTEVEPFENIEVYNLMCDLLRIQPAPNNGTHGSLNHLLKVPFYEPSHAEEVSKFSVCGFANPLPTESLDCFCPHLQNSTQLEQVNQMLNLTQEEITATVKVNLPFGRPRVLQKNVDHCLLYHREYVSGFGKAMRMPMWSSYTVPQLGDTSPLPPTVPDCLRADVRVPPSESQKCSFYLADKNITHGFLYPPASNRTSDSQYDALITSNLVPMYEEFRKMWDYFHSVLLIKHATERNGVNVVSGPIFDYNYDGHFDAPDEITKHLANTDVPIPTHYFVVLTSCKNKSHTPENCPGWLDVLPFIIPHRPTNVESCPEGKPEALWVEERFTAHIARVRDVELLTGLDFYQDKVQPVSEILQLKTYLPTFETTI
The experiment in a line: Activity of human NPP3 expressed in COS7 cells assessed as production of p-nitrophenol using Ap5A as the substrate at 100 uM after 30 mins by malachite green reagent method. Type of assay: cell-based. Particulars: COS-7.

Assay [2] deals with T2, Ectonucleoside triphosphate diphosphohydrolase 1 (Homo sapiens) (UniProt P49961).
T2 sequence (whole entry): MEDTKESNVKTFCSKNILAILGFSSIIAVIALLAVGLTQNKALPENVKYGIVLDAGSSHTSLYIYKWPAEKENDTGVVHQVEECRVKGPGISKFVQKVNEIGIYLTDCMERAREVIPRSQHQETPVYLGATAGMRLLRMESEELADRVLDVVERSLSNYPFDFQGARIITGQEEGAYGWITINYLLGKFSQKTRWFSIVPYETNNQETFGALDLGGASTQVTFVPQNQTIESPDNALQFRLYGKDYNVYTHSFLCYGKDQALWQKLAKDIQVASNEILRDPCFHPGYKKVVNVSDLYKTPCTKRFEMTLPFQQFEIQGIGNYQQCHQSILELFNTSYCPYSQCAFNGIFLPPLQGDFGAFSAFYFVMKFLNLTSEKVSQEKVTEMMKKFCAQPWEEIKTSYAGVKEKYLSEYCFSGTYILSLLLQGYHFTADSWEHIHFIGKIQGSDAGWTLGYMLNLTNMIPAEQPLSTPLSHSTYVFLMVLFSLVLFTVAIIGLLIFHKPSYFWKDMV
The experiment in a line: Activity of human NTPDase1 expressed in COS7 cells assessed as amount of inorganic phosphate released using ATP as the substrate at 100 uM after 15 mins by malachite green reagent method. Conditions: COS-7. The class given is cell-based. Put shortly: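 Crude membrane-enriched protein extract of transiently transfected COS-7 cells, preincubated 3 min at 37 °C in Tris-Ringer buffer pH 7.3. Reaction started with 100 μM ATP, or with the analogue alone at 100 μM to test it as substrate. Stopped after 15 min with malachite green reagent; released Pi read at 630 nm. Mean ± SD, n = 3.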

Assay [3] has as its target 5'-nucleotidase (Homo sapiens) (UniProt P21589). Kind of assay: Inhibition of human Ecto-5'-nucleotidase expressed in COS7 cells assessed as amount of inorganic phosphate released using AMP as the substrate at 100 uM after 15 mins by malachite green reagent method. Conditions: COS-7.
For assay [4], the target named is P2Y purinoceptor 2 (Homo sapiens) (UniProt P41231). Kind of assay: Agonist activity at GFP tagged-human P2Y2 receptor expressed in human 1321N1 cells assessed as elevation in calcium level at 25 uM after 30 mins by fluorescence spectrophotometric analysis. The class given is functional, cell-based.
For the next assay, the target named is P2Y purinoceptor 1 (Homo sapiens, UniProt P47900). The experiment in a line: Ratio EC50 for ATP to compound for GFP tagged-human P2Y1 receptor expressed in human 1321N1 cells assessed as elevation in calcium level after 30 mins by fluorescence spectrophotometric analysis. Type of assay: functional, cell-based.

Molecules are shown by their SMILES. The source made the active and inactive calls. The calls are words filed in the database; no cut-off is given here. A value given as a limit tells only on which side of the number the result lay.

Chain of P2Y purinoceptor 1 (P47900 whole entry): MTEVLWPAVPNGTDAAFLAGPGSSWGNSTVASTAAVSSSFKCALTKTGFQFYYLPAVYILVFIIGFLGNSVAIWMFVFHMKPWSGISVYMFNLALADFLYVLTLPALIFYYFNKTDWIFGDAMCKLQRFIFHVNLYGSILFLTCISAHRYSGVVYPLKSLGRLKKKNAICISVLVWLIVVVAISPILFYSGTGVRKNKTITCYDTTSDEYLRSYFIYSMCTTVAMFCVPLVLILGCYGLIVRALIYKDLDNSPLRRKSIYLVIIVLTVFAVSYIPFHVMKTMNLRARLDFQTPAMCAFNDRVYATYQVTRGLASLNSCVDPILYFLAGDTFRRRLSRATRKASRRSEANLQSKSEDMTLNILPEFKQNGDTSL
Chain of P2Y purinoceptor 2 (Homo sapiens) (P41231 whole entry): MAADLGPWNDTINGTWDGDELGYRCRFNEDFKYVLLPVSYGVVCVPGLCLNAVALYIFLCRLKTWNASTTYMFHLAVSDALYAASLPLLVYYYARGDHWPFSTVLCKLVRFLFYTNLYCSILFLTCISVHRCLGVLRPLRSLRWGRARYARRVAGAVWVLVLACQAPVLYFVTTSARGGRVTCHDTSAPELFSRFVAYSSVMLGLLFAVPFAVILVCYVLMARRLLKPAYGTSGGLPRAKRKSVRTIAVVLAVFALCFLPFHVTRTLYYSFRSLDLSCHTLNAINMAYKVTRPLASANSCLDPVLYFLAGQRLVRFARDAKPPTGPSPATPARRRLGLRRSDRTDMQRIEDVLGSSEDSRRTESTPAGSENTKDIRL
Chain of 5'-nucleotidase (Homo sapiens) (P21589 whole entry): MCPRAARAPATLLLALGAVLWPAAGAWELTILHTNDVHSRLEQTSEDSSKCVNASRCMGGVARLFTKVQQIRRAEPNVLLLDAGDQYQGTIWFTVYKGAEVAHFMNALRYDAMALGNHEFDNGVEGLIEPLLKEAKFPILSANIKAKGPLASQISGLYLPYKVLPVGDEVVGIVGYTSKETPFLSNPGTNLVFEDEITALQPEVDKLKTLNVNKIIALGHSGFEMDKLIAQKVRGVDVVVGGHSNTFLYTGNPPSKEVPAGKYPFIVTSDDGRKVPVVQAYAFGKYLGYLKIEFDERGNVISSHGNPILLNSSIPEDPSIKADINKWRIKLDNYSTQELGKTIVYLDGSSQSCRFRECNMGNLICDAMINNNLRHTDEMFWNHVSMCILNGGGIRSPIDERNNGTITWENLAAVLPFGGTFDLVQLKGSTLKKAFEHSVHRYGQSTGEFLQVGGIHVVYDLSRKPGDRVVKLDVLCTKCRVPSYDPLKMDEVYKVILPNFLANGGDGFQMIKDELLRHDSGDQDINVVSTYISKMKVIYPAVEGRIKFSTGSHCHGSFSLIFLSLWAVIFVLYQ

In the case of `Nc1ncnc2c1ncn2[C@H]1C[C@H](O)[C@@H](COP(=O)(O)CP(=O)(O)OP(=O)(O)CP(=O)(O)OC[C@H]2O[C@@H](n3cnc4c(N)ncnc43)C[C@@H]2O)O1`, the inhibition turned out to be 95% at Autotaxin (Homo sapiens) and 80% in assay [3]. Besides, the results for the Activity in assay [1] and in assay [2] were 5.5% and 1.1%, respectively. For the same compound, the result in assay [4] was inactive. For the same compound, on P2Y purinoceptor 1, the Ratio EC50 was 200.
Consider `BP(=O)(OP(=O)(O)CP(=O)(O)OC[C@H]1O[C@@H](n2cnc3c(N)ncnc32)[C@H](O)[C@@H]1O)OP(=O)(O)CP(=O)(O)OC[C@H]1O[C@@H](n2cnc3c(N)ncnc32)[C@H](O)[C@@H]1O`, for which, at Autotaxin (Homo sapiens), the inhibition amounted to 95%. For the same compound, the results for the Activity in assay [1] and in assay [2] were 12% and 0.5%, respectively. Also, the inhibition entry in assay [3] was “inactive”. Moreover, the outcome in assay [4] was inactive. The Ratio EC50 on P2Y purinoceptor 1 was determined as 2.
For `Nc1ncnc2c1ncn2[C@@H]1O[C@H](COP(=O)(O)CP(=O)(O)OP(=O)(O)CP(=O)(O)OC[C@H]2O[C@@H](n3cnc4c(N)ncnc43)[C@H](O)[C@@H]2O)[C@@H](O)[C@H]1O`, the values for the inhibition (on Autotaxin (Homo sapiens); in assay [3]) were 95% and 90%, respectively. Moreover, the Activity in assay [1] was found to be 11%; in assay [2], 1.5%. For the same compound, the result in assay [4] was inactive. The Ratio EC50 on P2Y purinoceptor 1 was found to be 60.
Regarding `BP(=O)(OP(=O)(O)CP(=O)(O)OC[C@H]1O[C@@H](n2cnc3c(N)ncnc32)C[C@@H]1O)OP(=O)(O)CP(=O)(O)OC[C@H]1O[C@@H](n2cnc3c(N)ncnc32)C[C@@H]1O`, the inhibition on Autotaxin (Homo sapiens) came out at 95%. Further, the Activity in assay [1] is 5.5%. Moreover, in assay [3], the inhibition entry is “inactive”. Also, the result in assay [4] was inactive. Besides, on P2Y purinoceptor 1, the Ratio EC50 is > 200.
